Laboratory results as given in ChEMBL document CHEMBL2311499, “Synthesis, antiproliferative activity and tubulin targeting effect of acridinone and dioxophenothiazine derivatives” (Eur J Med Chem, 2013).
Each block holds one molecule with its values, some of them ahead of it. The source made the active and inactive calls. The calls are words filed in the database; no cut-off is given here.

Key:
HT-29 [1] = experiment: Cell cycle arrest in human HT-29 cells assessed as accumulation at sub-G1 phase at 0.5 uM after 24 hrs flow cytometry; format: functional
Procedure, shortened: (§1)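 Flow cytometry: 2.5–4 × 10⁵ cells were seeded in 6-well plates, grown 24 h, then treated for 24 h. Floating and adherent cells were pooled and fixed in cold 70% ethanol for 24 h. Results are reported as the percentage of cells in sub-G1, G1, S and G2 phases.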

CAL-33 [2] = experiment: Cell cycle arrest in human CAL33 cells assessed as accumulation at G1 phase at 0.5 uM after 24 hrs flow cytometry; format: functional; procedure, shortened: as §1
HT-29 [3] = experiment: Cell cycle arrest in human HT-29 cells assessed as accumulation at G2 phase at 0.5 uM after 24 hrs flow cytometry; format: functional; procedure, shortened: as §1
CAL-33 [4] = experiment: Cell cycle arrest in human CAL33 cells assessed as accumulation at G2 phase at 0.5 uM after 24 hrs flow cytometry; format: functional; procedure, shortened: as §1
HT-29 [5] = experiment: Cell cycle arrest in human HT-29 cells assessed as accumulation at G1 phase at 0.5 uM after 24 hrs flow cytometry; format: functional; procedure, shortened: as §1
HT-29 [6] = experiment: Cell cycle arrest in human HT-29 cells assessed as accumulation at S phase at 0.5 uM after 24 hrs flow cytometry; format: functional; procedure, shortened: as §1
CAL-33 [7] = experiment: Cell cycle arrest in human CAL33 cells assessed as accumulation at sub-G1 phase at 0.5 uM after 24 hrs flow cytometry; format: functional; procedure, shortened: as §1
CAL-33 [8] = experiment: Cell cycle arrest in human CAL33 cells assessed as accumulation at S phase at 0.5 uM after 24 hrs flow cytometry; format: functional; procedure, shortened: as §1
[9] = Inhibition of bovine tubulin polymerization after 1 hr; parameters: species or system Bos taurus
HT-29 [10] = experiment: Antiproliferative activity against human HT-29 cells after 72 hrs by MTT assay; format: functional, cell-based; details: HT-29, 72 h
Procedure, shortened: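 HT29 cells were seeded at (1.6–1.8) × 10⁴ per well in medium with 10% FBS, serum-starved after 72 h, and treated the following day for 72 h. Viability was read by MTT (4 mg/mL, 4 h, 37 °C, 5% CO₂) with SDS/HCl solubilisation and absorbance at 570 nm. IC50 is the concentration giving 50% inhibition of proliferation relative to untreated controls.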

PC-3 = experiment: Antiproliferative activity against human PC3 cells after 72 hrs by MTT assay; format: functional, cell-based; details: PC-3, 72 h
Procedure, shortened: (§2)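 MTT viability readout. Cells were seeded at (1.6–1.8) × 10⁴ per well in medium with 10% FBS. After 72 h they were serum-deprived, then treated next day with a range of concentrations. MTT (4 mg/mL) was added for 4 h at 37 °C, 5% CO₂, followed by SDS/HCl lysis and absorbance at 570 nm. IC50 is the concentration giving 50% inhibition of proliferation relative to untreated controls.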

DU-145 = experiment: Antiproliferative activity against human DU145 cells after 72 hrs by MTT assay; format: functional, cell-based; details: DU-145, 72 h; procedure, shortened: as §2
HT-29 [11] = experiment: Cell cycle arrest in human HT-29 cells assessed as accumulation at sub-G1 phase at 5 uM after 24 hrs flow cytometry; format: functional; procedure, shortened: as §1
HL-60 [12] = experiment: Cell cycle arrest in human HL60 cells assessed as accumulation at G1 phase at 5 uM after 24 hrs flow cytometry; format: functional; procedure, shortened: as §1
HL-60 [13] = experiment: Cell cycle arrest in human HL60 cells assessed as accumulation at S phase at 5 uM after 24 hrs flow cytometry; format: functional; procedure, shortened: as §1
CAL-33 [14] = experiment: Antiproliferative activity against human CAL33 cells after 72 hrs by MTT assay; format: functional, cell-based; details: CAL-33, 72 h; procedure, shortened: as §2
CAL-33 [15] = experiment: Cell cycle arrest in human CAL33 cells assessed as accumulation at G2 phase at 0.5 uM after 24 hrs flow cytometry
HL-60 [16] = experiment: Antiproliferative activity against human HL60 cells after 72 hrs by MTT assay; format: functional, cell-based; details: HL-60, 72 h; procedure, shortened: as §2
HL-60 [17] = experiment: Cell cycle arrest in human HL60 cells assessed as accumulation at S phase at 0.5 uM after 24 hrs flow cytometry; format: functional; procedure, shortened: as §1
HT-29 [18] = experiment: Cell cycle arrest in human HT-29 cells assessed as accumulation at G1 phase at 5 uM after 24 hrs flow cytometry; format: functional; procedure, shortened: as §1
HL-60 [19] = experiment: Cell cycle arrest in human HL60 cells assessed as accumulation at sub-G1 phase at 5 uM after 24 hrs flow cytometry; format: functional; procedure, shortened: as §1
HL-60 [20] = experiment: Cell cycle arrest in human HL60 cells assessed as accumulation at sub-G1 phase at 0.5 uM after 24 hrs flow cytometry; format: functional; procedure, shortened: as §1
HL-60 [21] = experiment: Cell cycle arrest in human HL60 cells assessed as accumulation at G2 phase at 5 uM after 24 hrs flow cytometry; format: functional; procedure, shortened: as §1
HL-60 [22] = experiment: Cell cycle arrest in human HL60 cells assessed as accumulation at G1 phase at 0.5 uM after 24 hrs flow cytometry; format: functional; procedure, shortened: as §1
HT-29 [23] = experiment: Cell cycle arrest in human HT-29 cells assessed as accumulation at S phase at 5 uM after 24 hrs flow cytometry; format: functional; procedure, shortened: as §1
HT-29 [24] = experiment: Cell cycle arrest in human HT-29 cells assessed as accumulation at G2 phase at 5 uM after 24 hrs flow cytometry; format: functional; procedure, shortened: as §1
HL-60 [25] = experiment: Cell cycle arrest in human HL60 cells assessed as accumulation at G2 phase at 0.5 uM after 24 hrs flow cytometry; format: functional; procedure, shortened: as §1
[26] = molecular target: DNA topoisomerase 2-alpha (Homo sapiens) (UniProt P11388); experiment: Inhibition of human topoisomerase 2-mediated supercoiled plasmid DNA cleavage at 50 uM after 30 min by agarose gel electrophoresis
Sequence of DNA topoisomerase 2-alpha (Homo sapiens) (P11388 whole entry): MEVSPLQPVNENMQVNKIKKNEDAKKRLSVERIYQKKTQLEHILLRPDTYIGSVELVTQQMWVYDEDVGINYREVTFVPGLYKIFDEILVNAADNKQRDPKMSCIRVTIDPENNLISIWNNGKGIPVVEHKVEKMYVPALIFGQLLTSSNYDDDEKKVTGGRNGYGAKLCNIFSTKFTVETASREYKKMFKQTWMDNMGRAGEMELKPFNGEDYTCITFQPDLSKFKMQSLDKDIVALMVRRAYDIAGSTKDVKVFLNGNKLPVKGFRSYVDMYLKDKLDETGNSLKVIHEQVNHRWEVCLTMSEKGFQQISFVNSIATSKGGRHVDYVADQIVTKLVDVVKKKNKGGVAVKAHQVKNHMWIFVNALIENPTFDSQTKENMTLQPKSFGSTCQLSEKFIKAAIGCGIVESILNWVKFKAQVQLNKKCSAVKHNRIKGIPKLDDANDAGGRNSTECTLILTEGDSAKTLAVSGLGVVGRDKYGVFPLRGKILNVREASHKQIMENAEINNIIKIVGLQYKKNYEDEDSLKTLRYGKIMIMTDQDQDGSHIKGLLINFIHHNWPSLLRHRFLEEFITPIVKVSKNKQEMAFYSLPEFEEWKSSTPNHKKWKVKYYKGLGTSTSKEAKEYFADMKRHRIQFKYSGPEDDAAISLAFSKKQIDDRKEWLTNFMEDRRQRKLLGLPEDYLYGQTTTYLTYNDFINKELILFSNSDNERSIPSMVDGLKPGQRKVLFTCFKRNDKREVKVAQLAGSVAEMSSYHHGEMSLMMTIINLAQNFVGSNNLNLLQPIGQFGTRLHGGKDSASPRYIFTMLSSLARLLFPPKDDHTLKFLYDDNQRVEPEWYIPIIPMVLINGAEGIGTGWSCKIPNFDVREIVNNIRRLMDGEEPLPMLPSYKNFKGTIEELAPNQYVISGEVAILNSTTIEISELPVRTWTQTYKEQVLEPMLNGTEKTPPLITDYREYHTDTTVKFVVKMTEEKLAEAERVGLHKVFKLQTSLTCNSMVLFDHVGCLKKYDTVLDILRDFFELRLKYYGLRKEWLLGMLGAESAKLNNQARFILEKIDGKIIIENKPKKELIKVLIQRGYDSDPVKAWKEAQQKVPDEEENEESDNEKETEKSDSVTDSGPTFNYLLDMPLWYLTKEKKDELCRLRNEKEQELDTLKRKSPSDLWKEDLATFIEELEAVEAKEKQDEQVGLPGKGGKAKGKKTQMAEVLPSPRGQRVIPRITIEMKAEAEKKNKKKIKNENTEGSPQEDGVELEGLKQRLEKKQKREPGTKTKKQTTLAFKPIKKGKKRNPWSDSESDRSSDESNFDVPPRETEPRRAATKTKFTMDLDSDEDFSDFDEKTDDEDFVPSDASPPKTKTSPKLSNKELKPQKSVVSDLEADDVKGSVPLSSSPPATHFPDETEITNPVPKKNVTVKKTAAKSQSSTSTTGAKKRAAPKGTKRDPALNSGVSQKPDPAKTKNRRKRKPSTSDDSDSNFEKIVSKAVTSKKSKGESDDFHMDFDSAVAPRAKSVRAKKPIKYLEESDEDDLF

CAL-33 [27] = experiment: Cell cycle arrest in human CAL33 cells assessed as accumulation at sub-G1 phase at 5 uM after 24 hrs flow cytometry; format: functional; procedure, shortened: as §1
CAL-33 [28] = experiment: Cell cycle arrest in human CAL33 cells assessed as accumulation at S phase at 5 uM after 24 hrs flow cytometry; format: functional; procedure, shortened: as §1
CAL-33 [29] = experiment: Cell cycle arrest in human CAL33 cells assessed as accumulation at G1 phase at 5 uM after 24 hrs flow cytometry; format: functional; procedure, shortened: as §1
CAL-33 [30] = experiment: Cell cycle arrest in human CAL33 cells assessed as accumulation at G2 phase at 5 uM after 24 hrs flow cytometry; format: functional; procedure, shortened: as §1

Structure (SMILES): CC[C@]1(O)C[C@H]2CN(CCc3c([nH]c4ccccc34)[C@@](C(=O)OC)(c3cc4c(cc3OC)N(C=O)[C@H]3[C@@](O)(C(=O)OC)[C@H](OC(C)=O)[C@]5(CC)C=CCN6CC[C@]43[C@@H]65)C2)C1 [VINCRISTINE]
Activity (HT-29 [1]): 5.97% | Activity (CAL-33 [2]): 14.29% | Activity (HT-29 [3]): 72.53% | Activity (CAL-33 [4]): 72.5% | Activity (HT-29 [5]): 16.43% | Activity (HT-29 [6]): 4.65% | Activity (CAL-33 [7]): 20.5% | Activity (CAL-33 [8]): 17.13%

Structure (SMILES): COc1ccc(S(=O)(=O)Nc2cccnc2Nc2ccc(O)cc2)cc1 [ABT-751]
IC50 [9]: 2.2 µM | IC50 (HT-29 [10]): 0.21 µM

Structure (SMILES): COc1ccc(CCc2cccc3c(=O)c4ccccc4[nH]c23)cc1OC
IC50 [9]: > 10 µM | IC50 (HT-29 [10]): > 50 µM

Structure (SMILES): CCC1=C[C@@H]2CN(C1)Cc1c([nH]c3ccccc13)[C@@](C(=O)OC)(c1cc3c(cc1OC)N(C)[C@H]1[C@@](O)(C(=O)OC)[C@H](OC(C)=O)[C@]4(CC)C=CCN5CC[C@]31[C@@H]54)C2 [VINORELBINE]
Activity (HT-29 [1]): 1.39% | Activity (CAL-33 [2]): 9.96% | Activity (HT-29 [3]): 72.85% | Activity (CAL-33 [4]): 72.8% | Activity (HT-29 [5]): 21.42% | Activity (HT-29 [6]): 3.41% | Activity (CAL-33 [7]): 24.44% | Activity (CAL-33 [8]): 17.62%

Structure (SMILES): O=c1c2ccccc2[nH]c2c(CCc3ccc(O)c(O)c3)cccc12
IC50 [9]: > 10 µM | IC50 (HT-29 [10]): > 50 µM

Structure (SMILES): CC(=O)O[C@@]12CO[C@@H]1C[C@H](O)[C@@]1(C)C(=O)[C@H](O)C3=C(C)[C@@H](OC(=O)[C@H](O)[C@@H](NC(=O)OC(C)(C)C)c4ccccc4)C[C@@](O)([C@@H](OC(=O)c4ccccc4)[C@H]21)C3(C)C.O.O.O [DOCETAXEL]
Activity (HT-29 [1]): 0.86% | Activity (CAL-33 [2]): 4.99% | Activity (HT-29 [3]): 88.24% | Activity (CAL-33 [4]): 88.2% | Activity (HT-29 [5]): 7.85% | Activity (HT-29 [6]): 2.76% | Activity (CAL-33 [7]): 17.11% | Activity (CAL-33 [8]): 15.41%

Structure (SMILES): COc1cc(CCc2cccc3c2Nc2ccccc2S3(=O)=O)cc(OC)c1OC
IC50 [9]: > 10 µM | IC50 (HT-29 [10]): > 100 µM

Structure (SMILES): COc1ccc(CCc2cccc3c2Nc2ccccc2S3(=O)=O)cc1O
IC50 [9]: 1.25 µM | IC50 (HT-29 [10]): 7.2 µM

Structure (SMILES): COc1cc(CCc2cccc3c(=O)c4ccccc4[nH]c23)cc(OC)c1OC
IC50 [9]: > 10 µM | IC50 (PC-3): > 100 µM | IC50 (DU-145): > 100 µM | IC50 (CAL-33 [14]): > 100 µM | IC50 (HL-60 [16]): > 50 µM | IC50 (HT-29 [10]): > 100 µM | inhibition [26]: Active

Now from value to molecule, other results behind:

IC50 [9]: > 10 µM | IC50 (HT-29 [10]): > 100 µM
Structure (SMILES): O=S1(=O)c2ccccc2Nc2c(CCc3ccc(O)c(O)c3)cccc21

IC50 [9]: 2.4 µM | IC50 (PC-3): 0.475 µM | IC50 (DU-145): 0.017 µM | IC50 (HT-29 [10]): 0.024 µM
Structure (SMILES): COc1ccc(CCN2C=CC=C3C2=Nc2ccccc2OS3(=O)=O)cc1

IC50 [9]: 0.51 µM | IC50 (HT-29 [10]): 12 µM
Structure (SMILES): COc1ccc(CCc2cccc3c(=O)c4ccccc4[nH]c23)cc1O

IC50 [9]: > 10 µM | IC50 (PC-3): > 50 µM | IC50 (DU-145): 0.81 µM | IC50 (HL-60 [16]): 1.65 µM | IC50 (HT-29 [10]): 0.87 µM | inhibition [26]: Active
Structure (SMILES): COc1ccc(CCc2cccc3c2Nc2ccccc2S3(=O)=O)cc1
Activity (HT-29 [1]): 1.63% | Activity (HT-29 [11]): 0.47% | Activity (HL-60 [12]): 26.83% | Activity (HL-60 [13]): 24.77% | IC50 (CAL-33 [14]): 0.627 µM | Activity (CAL-33 [15]): 15.95% | Activity (HL-60 [17]): 21.83% | Activity (HT-29 [18]): 8.63% | Activity (HL-60 [19]): 34.12% | Activity (HL-60 [20]): 8.22% | Activity (HL-60 [21]): 14.77% | Activity (HL-60 [22]): 57.66% | Activity (HT-29 [23]): 2.46% | Activity (HT-29 [5]): 73.56% | Activity (HT-29 [24]): 87.92% | Activity (HL-60 [25]): 12.4% | Activity (HT-29 [6]): 8.63%

IC50 [9]: > 10 µM | IC50 (PC-3): 0.75 µM | IC50 (DU-145): 0.05 µM | IC50 (HL-60 [16]): 0.1 µM | IC50 (HT-29 [10]): 0.051 µM | inhibition [26]: Active
Structure (SMILES): COc1ccc(CCc2cccc3c(=O)c4ccccc4[nH]c23)cc1
Activity (HT-29 [1]): 0.65% | Activity (HT-29 [11]): 0.83% | Activity (CAL-33 [2]): 4% | Activity (HL-60 [12]): 24.4% | Activity (HL-60 [13]): 26.55% | IC50 (CAL-33 [14]): 0.037 µM | Activity (CAL-33 [27]): 22.73% | Activity (CAL-33 [28]): 33.12% | Activity (HL-60 [17]): 18.5% | Activity (HT-29 [18]): 21.11% | Activity (HT-29 [3]): 81.81% | Activity (HL-60 [19]): 34.34% | Activity (HL-60 [20]): 37.16% | Activity (HL-60 [21]): 15.2% | Activity (HL-60 [22]): 25.15% | Activity (HT-29 [23]): 4.6% | Activity (CAL-33 [4]): 57.42% | Activity (HT-29 [5]): 14.55% | Activity (HT-29 [24]): 73.1% | Activity (HL-60 [25]): 19.58% | Activity (HT-29 [6]): 2.75% | Activity (CAL-33 [7]): 9.84% | Activity (CAL-33 [29]): 8.35% | Activity (CAL-33 [30]): 35.16% | Activity (CAL-33 [8]): 28.46%

IC50 [9]: > 10 µM | IC50 (HT-29 [10]): > 50 µM
Structure (SMILES): COc1ccc(CCc2cccc3c2Nc2ccccc2S3(=O)=O)cc1OC
